# Assay outcomes (PubChem)
# This excerpt belongs to a sample that is enriched for hits.
# XBP1 UPR activ: activators of adaptive arm of unfolded protein response (XBP1); AID 463104; CHO-XBP1 luciferase reporter, IRE1-XBP1 UPR activation, luminescence; percent of tunicamycin response, DMSO as zero; actives 0.33% (n = 330,000); activation, % at 20 µM;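 active = versus positive control, 20 µM dose yields 30% or more activation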;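 note: 100% = tunicamycin at 10 µg/mL and 0% = DMSO only wells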
#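 incubation = overnight seeding at 37 °C, 6 h compound treatment at 37 °C | assay system = CHO-XBP1 cells stably carrying IRE1-XBP1-driven luciferase reporter | input = 1000 cells per well | detection = luciferase luminescence | dosing = single point, 20 µM final compound, 1% DMSO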
# Jurkat NFkB inh: lowers PMA/ionomycin-induced NF-kB signal in Jurkat cells. PMA/ionomycin-induced NF-kB luciferase reporter, luminescence. inhibition, % at 4 µM. actives 0.53% (n = 330,000). AID 435003; in the data active = inhibition above about 50%
# CHOP inhibitor: blocks CHOP induction under ER stress; CHO-K1 CHOP-promoter luciferase, tunicamycin-induced, 15-18 h; actives 3.8% (n = 220,000); AID 2732; inhibition, % at 10 µM;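 active = compounds that reduced the stress-induced luciferase reporter signal by more than about 70% of percent inhibition, limit read from the data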;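 note: 0% = tunicamycin plus vehicle and 100% = wells without tunicamycin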
# 697 NFkB inh: inhibitors of the PMA/ionomycin-induced NF-kB reporter in 697 B cells | 697 B-cell NF-kB luciferase reporter, 16 h | actives 0.33% (n = 330,000) | inhibition, % at 4 µM; in the data active = inhibition above about 35%
# UPR CHOP act: activators of apoptotic arm of unfolded protein response (CHOP); CHO-CHOP luciferase reporter, UPR activation, luminescence; percent of tunicamycin response over DMSO baseline; activation, % at 10 µM; actives 0.34% (n = 330,000); AID 449763;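 active = at 10 µM dose, activation of 40% or more, normalized to positive control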;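 note: 100% = tunicamycin at 10 µg/mL and 0% = DMSO alone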
#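 System: CHO CHOP reporter cells. Amount: 500 cells per well. Buffer or medium: F12 medium, 10% FBS. Compound dosing: one dose, 10 µM in 0.5% DMSO. Incubation: 6 h compound exposure at 37 °C after overnight seeding. Technique: Steady-Glo luciferase luminescence. Benchmarks: tunicamycin and DMSO controls.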
# * marks the source's active call; other numbers are inactive results; x = not tested or not shown.
SMILES,XBP1 UPR activ,Jurkat NFkB inh,CHOP inhibitor,697 NFkB inh,UPR CHOP act
Cc1ccc(C(=O)N/C(=C\c2ccco2)C(=O)NCCN2CCOCC2)cc1C,0,3,x,-7,1
NS(=O)(=O)c1ccc(CCNC(=O)CN2C(=O)COc3ccc(S(=O)(=O)N4CCCC4)cc32)cc1,-4,15,x,6,2
CCOc1ccc(N=Nc2c(=O)[nH]n3c(=O)c4c([nH]c23)CCCC4)cc1,-3,3,87*,-8,-1
N#Cc1c(-c2ccc(Br)cc2)cc(-c2cccnc2)nc1N,-3,4,-18,-13,-2
O=C(Nc1ccc(Cl)cc1)Nc1cc([N+](=O)[O-])ccc1F,5,-19,71*,10,2
CNS(=O)(=O)c1cccc(C(=O)OCC(=O)/C=C2/N(C)c3ccccc3C2(C)C)c1,-2,-17,73*,2,-1
COc1ccc(C(=O)Nc2cccc(-c3nnc(-c4ccco4)o3)c2)cc1,2,2,72*,-67,4
O=C(Cc1ccc(S(=O)(=O)N2CCOCC2)s1)N1CCN(S(=O)(=O)c2ccc(Cl)cc2)CC1,-4,-31,x,-22,0
O=C1CC(N2CCC(Cc3ccccc3)CC2)C(=O)N1CCc1ccccc1 (centres undefined),-2,-9,72*,0,-1
O=C(Nc1cccc(-c2nc3ccccc3o2)c1)c1ccc(N2C(=O)C3C4C=CC(C4)C3C2=O)cc1 (centres undefined),2,-7,71*,6,-4
CCN1C/C(=C/c2cccc([N+](=O)[O-])c2)C(=O)/C(=C/c2cccc([N+](=O)[O-])c2)C1,x,x,111*,x,x
CN1C2C(Br)CCCCN2c2ccc(F)cc2S1(=O)=O (centres undefined),1,-1,x,-8,1
CCOc1ccccc1OCC(O)CNC (centres undefined),0,17,72*,25,1
COC(=O)CN1C(=S)N(c2ccc(Cl)cc2)C(=O)C1CC(=O)Nc1ccc(Cl)cc1 (centres undefined),-6,-10,91*,13,1
COc1ccc(NC(=O)N(CCN2CCCC2)Cc2cc3cc(OC)c(OC)cc3[nH]c2=O)cc1,4,5,78*,16,0
COc1ccc(-c2cc(C(F)(F)F)nc(NC3CCCC3)n2)cc1OC,7,0,73*,15,2
COC(=O)c1cn(NC(=O)CC2CCCCC2)c(=O)c2ccccc12,-1,9,72*,16,1
CCOc1nc(Nc2ccc(Cl)cc2)nc(OCC)n1,1,7,x,17,1
CCc1ccc(CNC(=O)c2cc3c(C)nc4ccccc4c3o2)cc1,4,22,80*,-23,5
COCC(=O)OC/C(O)=C(\C#N)c1nc2ccccc2[nH]1,-2,5,15,12,1
Cc1[nH]c2ccc(C(=O)NCc3ccccn3)cc2c1C,7,-1,x,-13,2
COc1ccc(N=C2SCC(c3ccc([N+](=O)[O-])cc3)=NN2CCO)cc1,4,20,20,-52,1
CSCCC(NC(=O)c1ccc(Cl)cc1)C(=O)OCC(=O)Nc1cc(Cl)ccc1C#N (centres undefined),-1,23,30,4,0
Cn1c(SCC(=O)NNC(=O)Nc2ccc(Cl)cc2)nnc1-c1ccccc1,-2,16,-1,14,2
CC1CCN(S(=O)(=O)c2ccc3c(c2)N(CC(=O)NCCCN2CC(C)CC(C)C2)C(=O)CS3)CC1 (centres undefined),-2,12,x,16,1
SMILES,XBP1 UPR activ,Jurkat NFkB inh,CHOP inhibitor,697 NFkB inh,UPR CHOP act
CC[C@]12c3[nH]c4cc(CCC(=O)N(C)C)ccc4c3CCN1C(=O)[C@@H](CC(=O)NC/C=C(\C)CCC=C(C)C)C[C@@H]2C(=O)N1CCN(C(=O)c2ccco2)CC1,6,x,x,24,3
Cc1ccnc(NS(=O)(=O)c2ccccc2)c1,-3,-6,x,-9,0
Cc1c(C(=O)O)[nH]c2c1C(=O)CC(c1ccccc1)C2 (centres undefined),0,-13,4,-26,-2
CCOC(=O)N/N=C/c1c(C)nn(-c2ccccc2Cl)c1Cl,6,-20,15,-57,5
Cc1csc(NC(=O)C(CC(C)C)NS(=O)(=O)c2ccc3c(c2)oc(=O)n3C)n1 (centres undefined),1,5,97*,16,2
Cc1ccc(C(C(=O)NC2CCCCC2)N(Cc2ccco2)C(=O)Cc2c[nH]c3ccccc23)o1 (centres undefined),0,4,87*,21,-1
CCOc1ccc(S(=O)(=O)n2nc(C)c(S(=O)(=O)N3CCOCC3)c2C)cc1,-2,-11,x,10,1
COc1cc(NC(=O)c2cc(-c3ccccc3)on2)cc(OC)c1OC,-5,-2,x,-10,0
Cc1nc(C)c(C(=O)O)s1,-2,-5,4,6,-2
Fc1ccc(/C=C\c2nccc3c2[nH]c2ccccc23)cc1,5,-35,90*,-18,2
FC(F)(F)c1ccc(NC(=S)NC2CCCCC2)cc1,2,-49,88*,-15,8
CC1CCN(c2nnc(-c3ccccc3)c3ccccc23)CC1,-2,16,12,8,1
O=C(Nc1ccc(Cl)cc1)c1nc[nH]c1C(=O)NCCCNC(=O)c1[nH]cnc1C(=O)Nc1ccc(Cl)cc1,14,2,x,31,16
Cc1cccc(COCC(CC(C)C)N2CCN(C(=O)c3ccc(C(C)(C)C)cc3)CCC2=O)c1 (centres undefined),2,25,71*,19,2
CC1(C)Cc2c(c(-c3ccco3)nc3sc4c(NCC5CCCO5)ncnc4c23)CO1 (centres undefined),16,5,95*,12,1
O=C(NCCCN1CCCC1=O)c1ccccc1OCc1ccc(Cl)cc1Cl,-1,3,x,1,-1
O=C(N/N=C1/C(=O)c2cccc3cccc1c23)c1ccc(Cl)cc1,4,4,72*,1,10
O=C(c1cccc(F)c1)N1CCN(C(=O)c2cc(-c3ccc(Cl)cc3Cl)on2)CC1,1,20,74*,1,1
Cc1cc2c(s1)c1cnn(CC(=O)NCCc3ccccc3)c(=O)c1n2C,-4,5,87*,5,-1
Cc1cc(C(=O)N2CCc3c([nH]c4ccccc34)C2c2cccc(Cl)c2)nn1C (centres undefined),-2,12,92*,4,3
O=C1/C(=C/c2ccco2)CCc2ccccc21,2,16,-33,-37,5
COc1ccc(C2NN=C(c3ccc(C)cc3)S2)cc1OC (centres undefined),0,-137,10,-120,1
O=C1c2ccc3c4c(ccc(c24)C(=O)N1c1cccc(O)c1)CC3,-4,14,93*,12,0
C/C(=N\NC(=O)CNC(=O)c1ccncc1)c1ccc(C)cc1,0,7,17,12,-2
